Molecules are shown by their SMILES. Some results are limits rather than exact numbers.

Data set [1] can be described thus: Permeability from basal to apical side of RRCK cells at 2 uM. Particulars: dog, MDCK; read-out: permeability. In kind it is ADME, cell-based, Canis lupus familiaris, MDCKII-LE. In outline:
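Basal→apical transfer rate of test compound at 2 μM across contiguous RRCK cell monolayers, quantified by MS.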

Data set [2] is described as follows: Intrinsic clearance in human liver microsomes assessed per mg of protein. Particulars: read-out: CLH. The data set is classed as ADME, Microsome. Background: Microsomes from liver hold many membrane-bound enzymes, among them those of drug oxidation.
Data set [3] in a line: Permeability from apical to basal side of MDCK cells. The data set is classed as ADME, cell-based, Canis lupus familiaris. Particulars: dog, read-out: permeability. In outline:
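Test compound applied at 2 μM to contiguous cell monolayers. Apical-to-basal transfer rate quantified by mass spectrometry.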

Take `N#Cc1ccc(COC(=O)[C@H]2C[C@]3(CN2)C(=O)Nc2ccccc23)cc1`: the Papp B→A at 2 µM in data set [1] was found to be 18.4 ×10⁻⁶ cm/s.

`N#Cc1ccc(COC(=O)[C@H]2C[C@]3(CN2)C(=O)Nc2ccccc23)cc1Br`: the Papp B→A at 2 µM in data set [1] came to 10.2 ×10⁻⁶ cm/s.

`O=C1Nc2ccccc2[C@@]12CN[C@@H](CNCc1cccc(C(F)(F)F)c1)C2`: the microsomal CLint in data set [2] is 94.8 µL/min/mg.

Turning to `O=C(OC1CCOCC1)[C@H]1C[C@]2(CN1)C(=O)Nc1ccccc12`, the Papp B→A at 2 µM in data set [1] turned out to be 25 ×10⁻⁶ cm/s.

In the case of `O=C(OCc1ccc(Br)cc1)[C@H]1C[C@]2(CN1)C(=O)Nc1ccccc12`, the Papp B→A at 2 µM in data set [1] amounted to 7.11 ×10⁻⁶ cm/s.

On to `CNC(=O)[C@H]1C[C@]2(CN1)C(=O)Nc1ccccc12`, for which the microsomal CLint in data set [2] came out at 14.3 µL/min/mg. Besides, the Papp B→A at 2 µM in data set [1] was 4.86 ×10⁻⁶ cm/s.

Regarding `CN(C)C(=O)[C@H]1C[C@]2(CN1)C(=O)Nc1ccccc12`, the microsomal CLint in data set [2] is less than 8 µL/min/mg.

Regarding `O=C1Nc2ccccc2[C@]12CCNC2`, the Papp A→B in data set [3] is 12.2 ×10⁻⁶ cm/s.

Take `O=C(NCc1ccccc1)[C@H]1C[C@]2(CN1)C(=O)Nc1ccccc12`: the microsomal CLint in data set [2] stood at 15 µL/min/mg.

Regarding `O=C(OCc1ccccc1)[C@H]1C[C@]2(CN1)C(=O)Nc1ccccc12`, the Papp B→A at 2 µM in data set [1] turned out to be 30.4 ×10⁻⁶ cm/s.

As to `N#CC1(OC(=O)[C@H]2C[C@]3(CN2)C(=O)Nc2ccccc23)CCCCC1`, the Papp B→A at 2 µM in data set [1] is 22.7 ×10⁻⁶ cm/s.

Take `COC(=O)N1CCC(OC(=O)[C@H]2C[C@]3(CN2)C(=O)Nc2ccccc23)CC1`: the Papp B→A at 2 µM in data set [1] turned out to be 20.9 ×10⁻⁶ cm/s.

As to `O=C1Nc2ccccc2[C@@]12CN[C@@H](CNCc1ccccc1)C2`, the microsomal CLint in data set [2] worked out at 76.7 µL/min/mg. The Papp B→A at 2 µM in data set [1] stood at 13.5 ×10⁻⁶ cm/s.

In the case of `O=C1Nc2ccccc2[C@@]12CN[C@@H](CCCc1ccccc1)C2`, the microsomal CLint in data set [2] worked out at 91.3 µL/min/mg. Further, in data set [1], the Papp B→A at 2 µM was determined as 11.4 ×10⁻⁶ cm/s.

In the case of `O=C1Nc2ccccc2[C@@]12CN[C@@H](COCc1ccccc1)C2`, the microsomal CLint in data set [2] turned out to be 24.7 µL/min/mg. Further, the Papp B→A at 2 µM in data set [1] was 23.9 ×10⁻⁶ cm/s.

Consider `CN(C(=O)[C@H]1C[C@]2(CN1)C(=O)Nc1ccccc12)C1CCOCC1`, for which, in data set [2], the microsomal CLint is less than 8 µL/min/mg. Also, in data set [1], the Papp B→A at 2 µM was 2.92 ×10⁻⁶ cm/s.

Turning to `O=C(OC1CCS(=O)(=O)c2ccc(Br)cc21)[C@H]1C[C@]2(CN1)C(=O)Nc1ccccc12` (mixture of isomers), the Papp B→A at 2 µM in data set [1] was determined as 49.1 ×10⁻⁶ cm/s.

In the case of `O=C1Nc2ccccc2[C@@]12CN[C@@H](c1ccccc1)C2` (racemic), the microsomal CLint in data set [2] amounted to 16.6 µL/min/mg. For the same compound, the Papp B→A at 2 µM in data set [1] stood at 29.6 ×10⁻⁶ cm/s.

`COC(=O)[C@H]1C[C@]2(CN1)C(=O)Nc1ccccc12`: the Papp B→A at 2 µM in data set [1] worked out at 29.5 ×10⁻⁶ cm/s.
